Laboratory results: paper PMC1389615 (The Journal of General Physiology, 2004)
Positions count from the first letter of the chain named.

Assays:
Test in all cases: inside-out patch clamp, block of cGMP-activated current, Hill fit
Type in all cases: cell-based
[1] = target: T1, CNGA1 (Bos taurus, UniProt Q00194, R342D)
T1 sequence (Q00194 1-690 R342D): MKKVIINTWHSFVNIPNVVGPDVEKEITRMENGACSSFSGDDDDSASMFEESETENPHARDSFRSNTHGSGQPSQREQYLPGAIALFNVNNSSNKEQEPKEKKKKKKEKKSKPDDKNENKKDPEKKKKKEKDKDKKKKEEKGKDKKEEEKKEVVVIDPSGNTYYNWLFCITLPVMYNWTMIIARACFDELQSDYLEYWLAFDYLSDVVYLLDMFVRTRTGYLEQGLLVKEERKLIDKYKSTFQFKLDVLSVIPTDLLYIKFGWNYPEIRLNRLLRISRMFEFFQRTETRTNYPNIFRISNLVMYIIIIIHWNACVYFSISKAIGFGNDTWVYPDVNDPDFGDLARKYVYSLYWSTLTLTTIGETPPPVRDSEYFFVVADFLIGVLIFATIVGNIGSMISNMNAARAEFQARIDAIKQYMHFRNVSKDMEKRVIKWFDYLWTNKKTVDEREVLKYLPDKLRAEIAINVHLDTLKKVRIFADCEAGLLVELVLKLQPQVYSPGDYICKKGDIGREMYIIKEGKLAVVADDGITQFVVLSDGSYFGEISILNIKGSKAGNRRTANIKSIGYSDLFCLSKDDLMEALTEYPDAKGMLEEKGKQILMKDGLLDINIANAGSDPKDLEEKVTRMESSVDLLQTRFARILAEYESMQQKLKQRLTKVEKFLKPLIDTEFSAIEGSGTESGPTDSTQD

[2] = target: T2, CNGA2 (Rattus norvegicus, UniProt Q00195)
T2 sequence (Q00195 1-664): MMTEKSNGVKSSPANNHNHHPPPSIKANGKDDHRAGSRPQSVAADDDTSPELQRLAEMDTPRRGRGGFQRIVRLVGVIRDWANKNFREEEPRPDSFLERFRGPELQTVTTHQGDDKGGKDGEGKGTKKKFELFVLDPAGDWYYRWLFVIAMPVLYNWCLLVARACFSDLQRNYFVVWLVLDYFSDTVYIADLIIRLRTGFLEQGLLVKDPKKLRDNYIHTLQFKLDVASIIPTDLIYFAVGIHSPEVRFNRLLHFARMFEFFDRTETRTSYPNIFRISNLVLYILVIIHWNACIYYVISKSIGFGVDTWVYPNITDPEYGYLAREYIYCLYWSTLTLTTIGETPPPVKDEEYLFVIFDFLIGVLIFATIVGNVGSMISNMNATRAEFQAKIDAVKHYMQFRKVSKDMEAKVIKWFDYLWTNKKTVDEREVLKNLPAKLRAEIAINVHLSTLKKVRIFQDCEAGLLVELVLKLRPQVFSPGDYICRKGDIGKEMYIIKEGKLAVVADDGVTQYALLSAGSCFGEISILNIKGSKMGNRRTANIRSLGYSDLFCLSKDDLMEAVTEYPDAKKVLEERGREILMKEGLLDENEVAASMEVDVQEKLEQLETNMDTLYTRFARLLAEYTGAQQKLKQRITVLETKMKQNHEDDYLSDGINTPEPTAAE
Method in brief: (§1)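 Channels expressed in Xenopus oocytes 2–10 d after cRNA injection; inside-out patches, room temperature. […] Blocker applied at 0 mV with 20-ms steps to +20 mV every 5 s. Currents were cGMP-free subtracted. Hill fit, SEM, n = 5–7 patches.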

[3] = target: T3, CNGA1 (Bos taurus, UniProt Q00194)
T3 sequence (Q00194 1-690): T1 sequence (Q00194 1-690 R342D) with D342R
Method in brief: as §1

[4] = target: T4, CNGA1 (Bos taurus, UniProt Q00194, R342Y)
T4 sequence (Q00194 1-690 R342Y): T1 sequence (Q00194 1-690 R342D) with D342Y

IC50 [1]: 123 ± 0.2 nM | IC50 [2]: 2400 ± 290 nM | IC50 [3]: 189 ± 4.19 nM | IC50 [4]: 91 ± 0.1 nM
Compound: Cc1cc(N)c2ccccc2[n+]1CCCCCCCCCC[n+]1c(C)cc(N)c2ccccc21 [dequalinium]
